{"data": "Measured values gathered from unrelated publications", "note": "Lines come from different studies, so protocols differ."}
{"SMILES": "C[C@]12CCC(=O)C(O)=C1CC[C@@H]1[C@@H]2CC[C@]2(C)C(=O)CC[C@@H]12", "tested on": "CAL-27", "test": "cell growth or viability", "conditions": "72 h", "endpoint": "IC50", "value": "> 20 µM"}
{"SMILES": "CCC1(c2ccc(N)cc2)CCC(=O)NC1=O (stereo not shown)", "tested on": "MCF-10A", "test": "cell growth or viability, CCK-8", "conditions": "48 h", "endpoint": "IC50", "value": "> 50 µM"}
{"SMILES": "Cc1ccc(Cl)c(Nc2ccccc2C(=O)O)c1Cl", "tested on": "human PBMC", "test": "cell migration", "conditions": "10 µM", "endpoint": "inhibition", "value": "100%"}
{"SMILES": "Cc1cc(C)c(-n2ccn(-c3c(C)cc(C)cc3C)c2=[Se])c(C)c1", "tested on": "HCT-15", "test": "cell growth or viability, MTT", "conditions": "72 h", "endpoint": "IC50", "value": "10.7 µM"}
{"SMILES": "CN(c1ccccc1)S(=O)(=O)c1cc(C(=O)NCc2ccco2)ccc1Cl", "tested on": "human PBMC", "test": "cell migration", "conditions": "10 µM", "endpoint": "inhibition", "value": "82%"}
{"SMILES": "C/C(O)=C1\\C(=O)C(CC(C)C)N(C(=O)CCCCCc2ccccc2)C1=O (stereo not shown)", "tested on": "Burkholderia cepacia", "test": "microbial growth", "test system": "ATCC25416", "endpoint": "MIC", "value": "> 200 µg/mL"}
{"SMILES": "C=C(CCC=C(C)C)[C@H]1CC[C@H]2[C@@H]3CC=C4C[C@@H](O)CC[C@]4(C)[C@H]3CC[C@]12C", "tested on": "Leishmania mexicana", "test": "parasite growth", "conditions": "48 h, promastigote", "endpoint": "IC50", "value": "> 262 µM"}
{"SMILES": "CCCCCCC/C=C/C(=O)N1C(=O)/C(=C(/C)O)C(=O)C1Cc1ccc(OC(C)(C)C)cc1 (stereo not shown)", "tested on": "Burkholderia cepacia", "test": "microbial growth", "test system": "ATCC25416", "endpoint": "MIC", "value": "> 200 µg/mL"}
{"SMILES": "O=c1ccc2ccc3occc3c2o1", "test": "tubulin polymerisation, inhibitor", "conditions": "10 µM", "endpoint": "inhibition", "value": "57.1%"}
{"SMILES": "CCCCCCC/C=C/C(=O)N1C(=O)/C(=C(/C)O)C(=O)C1CCCCN (stereo not shown)", "tested on": "Burkholderia cepacia", "test": "microbial growth", "test system": "ATCC25416", "endpoint": "MIC", "value": "> 200 µg/mL"}
{"SMILES": "CC(C)CCC[C@@H](C)[C@H]1CC[C@H]2[C@@H]3CCC4=CC(=O)CC[C@]4(C)[C@H]3CC[C@]12C", "tested on": "Leishmania mexicana", "test": "parasite growth", "conditions": "48 h, promastigote", "endpoint": "IC50", "value": "81 µM"}
{"SMILES": "CCCCCCC/C=C/C(=O)N1C(=O)/C(=C(\\O)c2ccc(O)cc2)C(=O)C1CC(C)C (stereo not shown)", "tested on": "Burkholderia cepacia", "test": "microbial growth", "test system": "ATCC25416", "endpoint": "MIC", "value": "100 µg/mL"}
{"SMILES": "O=C(Oc1ccc(Cl)cc1)[c-]1cccc1.[Fe+2].c1cc[cH-]c1", "tested on": "MCF-10A", "test": "cell growth or viability, MTT", "conditions": "72 h", "endpoint": "IC50", "value": "500 µM"}
